Data on two molecules can be found in article PMC2940062 (Cancer, 2010).

Data set [1] can be described thus: Docetaxel pharmacokinetics in plasma, day 1 of cycle 1. Format: in vivo. Particulars: human, intravenous. The gist of the method:
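Patients with advanced NSCLC got a 60-min i.v. docetaxel infusion on day 1, alongside oral everolimus (5 or 7.5 mg daily) and dexamethasone premedication (8 mg twice daily for 3 days, starting the day before). Peripheral venous blood was drawn into sodium heparin on cycle 1 day 1, centrifuged (4 °C, 3000 × g, 10 min), and plasma stored at −80 °C. Validated LC-MS/MS quantitation was used, with noncompartmental t1/2.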

For data set [2] the following is noted: single-agent docetaxel, second line NSCLC; cited from earlier work.
Data set [3] in a line: Everolimus pharmacokinetics in blood, cycle 1. It counts as in vivo, human. Particulars: for AUC(0-t) / Cmax: human, whole blood, oral. Summed up:
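NSCLC patients; oral mTOR inhibitor daily on days 1–19 of 3-week cycles, with a 60-min i.v. co-drug infusion on day 1 and dexamethasone premedication. Cycle 1, days 1, 8 and 15: 2 mL venous blood into K-EDTA at 30 min pre-dose and 1, 2, 5, 8 and 24 h post-dose, frozen at −20 °C within 60 min.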

Data set [4] deals with recurrent or refractory NSCLC. Particulars: everolimus monotherapy; cited from earlier work.
For data set [5] the following is noted: single agent; cited from earlier work.

For orientation: half-life means how long it takes for the measured level to halve. A higher half-life goes with slow decline. In general, AUC(0-inf) refers to total exposure, with the tail of the curve extrapolated. Low values mean low exposure, high ones high exposure. For orientation: Cmax means the highest concentration seen after dosing. Usually AUC(0-t) stands for exposure summed from dosing to a finite time, without extrapolation to infinity. A low value points to low exposure.

Read-outs that look alike come from different tables or passages of the source.

Turning to `CC(=O)O[C@@]12CO[C@@H]1C[C@H](O)[C@@]1(C)C(=O)[C@H](O)C3=C(C)[C@@H](OC(=O)[C@H](O)[C@@H](NC(=O)OC(C)(C)C)c4ccccc4)C[C@@](O)([C@@H](OC(=O)c4ccccc4)[C@H]21)C3(C)C` [Docetaxel, docetaxel], the half-life in data set [1] is 564 ± 204 min; in data set [1] (60 mg/m2), 1010 min; in data set [1] (75 mg/m2), 524 min. For the same molecule, the area under the curve AUC(0-inf) in data set [1] (60 mg/m2, AUC0-∞, Day 1, everolimus 5 mg/day, docetaxel 60 mg/m^2, n=1) was 2.08 µM·h; in data set [1] (75 mg/m2, AUC0-∞, Day 1, everolimus 5 mg/day, docetaxel 75 mg/m^2, n=3, mean (SD)), 6.95 µM·h; in data set [1] (75 mg/m2, AUC0-∞, Day 1, everolimus 7.5 mg/day, docetaxel 75 mg/m^2, n=1), 7.3 µM·h. The Cmax in data set [1] (60 mg/m2, Cmax, Day 1, everolimus 5 mg/day, docetaxel 60 mg/m^2, n=1) is 1010 nM; in data set [1] (75 mg/m2, Cmax, Day 1, everolimus 5 mg/day, docetaxel 75 mg/m^2, n=3, mean (SD)), 1610 nM. For the same molecule, in data set [2], the “incidence of fever with neutropenia” value is reported as 2–12%. The “recommended phase II dose (RP2D)” value (docetaxel day 1 every 3 weeks, in combination with everolimus) is listed as 60 mg/m^2.
Regarding `CO[C@H]1C[C@@H]2CC[C@@H](C)[C@@](O)(O2)C(=O)C(=O)N2CCCC[C@H]2C(=O)O[C@H]([C@H](C)C[C@@H]2CC[C@@H](OCCO)[C@H](OC)C2)CC(=O)[C@H](C)/C=C(\C)[C@@H](O)[C@@H](OC)C(=O)[C@H](C)C[C@H](C)/C=C/C=C/C=C/1C` [Everolimus, everolimus], the “Everolimus exposure (mean AUC and Cmax) versus dose” value in data set [3] (5 and 7.5 mg/day) is given as “increased proportionally with dose”. Also, the area under the curve AUC(0-t) amounted to 244 ng·h/mL in data set [3] (60 mg/m2, AUC0-24, Day 1, everolimus 5 mg/day, docetaxel 60 mg/m^2, n=3, mean (SD)); 329 ng·h/mL in data set [3] (60 mg/m2, AUC0-24, Day 8, everolimus 5 mg/day, docetaxel 60 mg/m^2, n=3, mean (SD)); 350 ng·h/mL in data set [3] (60 mg/m2, AUC0-24, Day 15, everolimus 5 mg/day, docetaxel 60 mg/m^2, n=3, mean (SD)); 330 ng·h/mL in data set [3] (75 mg/m2, AUC0-24, Day 1, everolimus 5 mg/day, docetaxel 75 mg/m^2, n=10, mean (SD)); 379 ng·h/mL in data set [3] (75 mg/m2, AUC0-24, Day 1, everolimus 7.5 mg/day, docetaxel 75 mg/m^2, n=4, mean (SD)); 336 ng·h/mL in data set [3] (75 mg/m2, AUC0-24, Day 8, everolimus 5 mg/day, docetaxel 75 mg/m^2, n=6, mean (SD)). The area under the curve AUC(0-t) in data set [3] (75 mg/m2, AUC0-24, Day 15, everolimus 5 mg/day, docetaxel 75 mg/m^2, n=6, mean (SD)) is 369 ng·h/mL; in data set [3] (75 mg/m2, AUC0-24, Day 15, everolimus 7.5 mg/day, docetaxel 75 mg/m^2, n=1) it was 772 ng·h/mL. The Cmax was 37.7 ng/mL in data set [3] (60 mg/m2, Cmax, Day 1, everolimus 5 mg/day, docetaxel 60 mg/m^2, n=3, mean (SD)); 51 ng/mL in data set [3] (60 mg/m2, Cmax, Day 15, everolimus 5 mg/day, docetaxel 60 mg/m^2, n=3, mean (SD)); 22.4 ng/mL in data set [3] (75 mg/m2, Cmax, Day 1, everolimus 5 mg/day, docetaxel 75 mg/m^2, n=10, mean (SD)); 35.8 ng/mL in data set [3] (75 mg/m2, Cmax, Day 8, everolimus 5 mg/day, docetaxel 75 mg/m^2, n=6, mean (SD)); 37.8 ng/mL in data set [3] (75 mg/m2, Cmax, Day 15, everolimus 5 mg/day, docetaxel 75 mg/m^2, n=6, mean (SD)); 102 ng/mL in data set [3] (75 mg/m2, Cmax, Day 15, everolimus 7.5 mg/day, docetaxel 75 mg/m^2, n=1). The response rate in data set [4] is 5%. For the same molecule, the “inter-patient variability in AUC” value in data set [5] is listed as 33%. In addition, the “recommended phase II dose (RP2D)” value (everolimus days 1-19 every 3 weeks, in combination with docetaxel) was determined as 5 mg PO daily.
